Our source for the IC50, half-life and solubility values is ChEMBL document CHEMBL4270638, “Sulfonyl-containing phenyl-pyrrolyl pentane analogues: Novel non-secosteroidal vitamin D receptor modulators with favorable physicochemical properties, pharmacokinetic properties and anti-tumor activity” (Eur J Med Chem, 2018).

≈ marks a conversion by molar mass, not a printed value.

The subject of one data set is PC-3. The data set can be described thus: Antiproliferative activity against human PC3 cells after 24 hrs by MTT assay. The note with it: PC-3, 24 h. It is filed as functional, cell-based.
The test system of another data set is BXPC-3. As to the kind of experiment: Antiproliferative activity against human BxPC3 cells after 24 hrs by MTT assay. It counts as functional, cell-based. Conditions: BXPC-3, 24 h.
A further data set deals with MCF7. The data set can be described thus: Antiproliferative activity against human MCF7 cells after 24 hrs by MTT assay. It counts as functional, cell-based. The note with it: MCF7, 24 h.
Data set [1] is described as follows: Half life in rat liver microsomes in presence of NADPH by HPLC method. It counts as ADME, microsome. The method, boiled down:
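Compounds incubated with rat liver microsomes plus NADPH. Remaining compound quantified by HPLC at 0, 5, 10, 20, 30, 45, 60 and 90 min, and half-life calculated.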

Data set [2] can be described thus: Solubility of the compound in water at pH 7.4 by HPLC method. It counts as physicochemical. The method, boiled down: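 Aqueous solubility measured at pH 7.4, with samples quantified by HPLC.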

Usually IC50 stands for the concentration at which inhibition is half-maximal. A low value points to greater potency in that assay. `CCN(CC)CCNC(=O)c1ccc(C(CC)(CC)c2ccc(OCS(C)(=O)=O)c(C)c2)n1CC`: the IC50 with PC-3 came out at 46.7 µM; in the data set with BXPC-3 it was 33.7 µM; in the data set on MCF7, 14.7 µM.
`CCn1c(C(=O)NCCNC(=O)OC(C)(C)C)ccc1C(CC)(CC)c1ccc(OCS(=O)(=O)c2ccccc2)c(C)c1`: the IC50 in the data set with PC-3, in the data set on BXPC-3 and with MCF7 was over 50 µM throughout.
Take `CCn1c(C(=O)N[C@H](C)CO)ccc1C(CC)(CC)c1ccc(OCS(=O)(=O)c2ccccc2)c(C)c1`: the values for the IC50 with PC-3, in the data set with BXPC-3 and with MCF7 were 7.79 µM, 10 µM and 10.6 µM, respectively.
As to `CCn1c(C(=O)N[C@H](CC(=O)O)C(=O)O)ccc1C(CC)(CC)c1ccc(OCS(=O)(=O)c2ccccc2)c(C)c1`, the IC50 in the data set on PC-3, with BXPC-3 and in the data set on MCF7 was over 50 µM each time.
In the case of `CCn1c(C(=O)N[C@H](C(=O)O)C(C)C)ccc1C(CC)(CC)c1ccc(OCS(=O)(=O)c2ccccc2)c(C)c1`, the IC50 came to 3.65 µM with PC-3, 16.2 µM in the data set with BXPC-3 and 24.5 µM in the data set on MCF7.
As to `CCn1c(C(=O)NC(C)(C)CO)ccc1C(CC)(CC)c1ccc(OCS(=O)(=O)c2ccccc2)c(C)c1`, the values for the concentration for half-maximal inhibition (IC50) in the data set on PC-3, with BXPC-3 and in the data set with MCF7 were 9.85 µM, 18.3 µM and 20.7 µM, respectively.
Regarding `CCn1c(C(=O)NCCO)ccc1C(CC)(CC)c1ccc(OCS(=O)(=O)c2ccccc2)c(C)c1`, the IC50 with PC-3 came out at 17.7 µM; in the data set with BXPC-3, 19.9 µM; in the data set on MCF7, 15.5 µM.
As for `CCn1c(C(=O)NC2(CO)CC2)ccc1C(CC)(CC)c1ccc(OCS(=O)(=O)c2ccccc2)c(C)c1`, the concentration for half-maximal inhibition (IC50) is 3.56 µM in the data set with PC-3, 45.4 µM in the data set with BXPC-3 and 28.8 µM in the data set with MCF7.
With `CCn1c(C(=O)NC2(C(=O)O)CC2)ccc1C(CC)(CC)c1ccc(OCS(=O)(=O)c2ccccc2)c(C)c1`, the IC50 was 26.3 µM in the data set on PC-3, over 50 µM in the data set with BXPC-3 and 41.2 µM in the data set on MCF7.
Take `CCn1c(C(=O)NCC(=O)OC)ccc1C(CC)(CC)c1ccc(OCS(=O)(=O)c2ccccc2)c(C)c1`: the values for the IC50 in the data set on PC-3, in the data set on BXPC-3 and with MCF7 were over 50 µM, 20 µM and over 50 µM, respectively.
What is called half-life is how long it takes for the measured level to halve. The term solubility denotes how much of the substance goes into solution per volume. `CCn1c(C(=O)N[C@@H](C)CO)ccc1C(CC)(CC)c1ccc(OCS(=O)(=O)c2ccccc2)c(C)c1`: the half-life in data set [1] was 43.8 min. Moreover, the IC50 with PC-3 amounted to 9.52 µM; with BXPC-3, 15.3 µM; in the data set on MCF7, 10.8 µM. The solubility in data set [2] was determined as 35.7 µg/mL (≈ 67.8 µM).
On to `CCn1c(C(=O)N[C@@H](CO)CCCO)ccc1C(CC)(CC)c1ccc(OCS(=O)(=O)c2ccccc2)c(C)c1`, for which the figures for the 50% inhibitory concentration (IC50) with PC-3, in the data set on BXPC-3 and in the data set on MCF7 were 13.4 µM, 16.4 µM and 29.6 µM, respectively.
Regarding `CCn1c(C(=O)N[C@H](CO)C(C)C)ccc1C(CC)(CC)c1ccc(OCS(=O)(=O)c2ccccc2)c(C)c1`, the half-life in data set [1] is 46.3 min. Moreover, the half-maximal inhibitory concentration (IC50) worked out at 7.3 µM in the data set with PC-3, 7.72 µM with BXPC-3 and 25.5 µM with MCF7. For the same molecule, the solubility in data set [2] was found to be 27.8 µg/mL (≈ 50.1 µM).
`CCn1c(C(=O)NCCCO)ccc1C(CC)(CC)c1ccc(OCS(=O)(=O)c2ccccc2)c(C)c1`: the results for the IC50 in the data set on PC-3, in the data set with BXPC-3 and in the data set on MCF7 were 11.3 µM, 26.6 µM and 42 µM, respectively.
As to `CCn1c(C(=O)NCCC(=O)O)ccc1C(CC)(CC)c1ccc(OCS(=O)(=O)c2ccccc2)c(C)c1`, the values for the concentration for half-maximal inhibition (IC50) with PC-3, in the data set with BXPC-3 and in the data set on MCF7 were 14.4 µM, over 50 µM and over 50 µM, respectively.
For the molecule `CCn1c(C(=O)N[C@H](CCC(=O)O)C(=O)O)ccc1C(CC)(CC)c1ccc(OCS(=O)(=O)c2ccccc2)c(C)c1`, the IC50 with PC-3, in the data set on BXPC-3 and in the data set on MCF7 was over 50 µM throughout.
For `CCn1c(C(=O)N[C@H](CO)CCCO)ccc1C(CC)(CC)c1ccc(OCS(=O)(=O)c2ccccc2)c(C)c1`, the half-inhibitory concentration (IC50) in the data set with PC-3 was 6.81 µM; with BXPC-3 it was over 50 µM; with MCF7, 31.4 µM.
In the case of `CCn1c(C(=O)N[C@@H](C)C(=O)O)ccc1C(CC)(CC)c1ccc(OCS(=O)(=O)c2ccccc2)c(C)c1`, the values for the IC50 with PC-3, in the data set with BXPC-3 and in the data set with MCF7 were 16.8 µM, 20.8 µM and 35.5 µM, respectively.
Take `CCn1c(C(=O)N[C@@H](CCC(=O)O)C(=O)O)ccc1C(CC)(CC)c1ccc(OCS(=O)(=O)c2ccccc2)c(C)c1`: the concentration for half-maximal inhibition (IC50) with PC-3, in the data set on BXPC-3 and in the data set with MCF7 was over 50 µM each time.
As for `CCn1c(C(=O)N[C@@H](CC(=O)O)C(=O)O)ccc1C(CC)(CC)c1ccc(OCS(=O)(=O)c2ccccc2)c(C)c1`, the IC50 with PC-3, with BXPC-3 and in the data set on MCF7 was over 50 µM in each case.
Regarding `CCn1c(C(=O)NCC(=O)O)ccc1C(CC)(CC)c1ccc(OCS(=O)(=O)c2ccccc2)c(C)c1`, the values for the IC50 with PC-3, with BXPC-3 and in the data set with MCF7 were 30.1 µM, over 50 µM and 33.1 µM, respectively.
For the molecule `CCn1c(C(=O)N[C@@H](C)C(=O)OC)ccc1C(CC)(CC)c1ccc(OCS(=O)(=O)c2ccccc2)c(C)c1`, the IC50 in the data set on PC-3 was over 50 µM; with BXPC-3 it was 17.9 µM; with MCF7 it was 43.7 µM.
Turning to `CCn1c(C(=O)N[C@@H](CO)C(C)C)ccc1C(CC)(CC)c1ccc(OCS(=O)(=O)c2ccccc2)c(C)c1`, the half-inhibitory concentration (IC50) in the data set on PC-3 was determined as 10.6 µM; with BXPC-3 it was 13.2 µM; in the data set on MCF7, 18.8 µM.
As to `CCn1c(C(=O)NCCN)ccc1C(CC)(CC)c1ccc(OCS(=O)(=O)c2ccccc2)c(C)c1`, the half-life in data set [1] was found to be 34.9 min. The IC50 in the data set with PC-3 came out at 6.89 µM; in the data set with BXPC-3, 6.43 µM; in the data set with MCF7, 6.47 µM. The molecule further displayed a solubility in data set [2] of 65 µg/mL (≈ 127 µM).
As to `CCn1c(C(=O)N[C@@H](CC(=O)OC)C(=O)OC)ccc1C(CC)(CC)c1ccc(OCS(=O)(=O)c2ccccc2)c(C)c1`, the IC50 was 6.49 µM in the data set on PC-3, over 50 µM with BXPC-3 and over 50 µM in the data set with MCF7.
As for `CCN(CC)CCNC(=O)c1ccc(C(CC)(CC)c2ccc(OCS(=O)(=O)c3ccccc3)c(C)c2)n1CC`, the half-life in data set [1] stood at 62.4 min. The IC50 in the data set with PC-3 turned out to be 7.13 µM; in the data set on BXPC-3, 6.27 µM; with MCF7, 4.68 µM. The same molecule gave a solubility in data set [2] of 117 µg/mL (≈ 207 µM).
Consider `CCn1c(C(=O)NCCC(=O)OC)ccc1C(CC)(CC)c1ccc(OCS(=O)(=O)c2ccccc2)c(C)c1`, for which the IC50 in the data set on PC-3 was 40.4 µM; with BXPC-3 it was over 50 µM; with MCF7 it was over 50 µM.
For `CCN(CC)CCNC(=O)c1cc(C(CC)(CC)c2ccc(OCS(C)(=O)=O)c(C)c2)cn1CC`, the IC50 in the data set on PC-3 was found to be 36.6 µM; in the data set with BXPC-3 it was 30.4 µM; in the data set on MCF7, 16.3 µM.
Take `CCn1c(C(=O)N[C@@H](C(=O)O)C(C)C)ccc1C(CC)(CC)c1ccc(OCS(=O)(=O)c2ccccc2)c(C)c1`: the IC50 was 3.07 µM in the data set on PC-3, 13.9 µM with BXPC-3 and 44.7 µM in the data set with MCF7.
For `CCn1c(C(=O)N[C@H](C)C(=O)OC)ccc1C(CC)(CC)c1ccc(OCS(=O)(=O)c2ccccc2)c(C)c1`, in that order: over 50 µM, over 50 µM and over 50 µM.
Regarding `CCn1c(C(=O)N[C@H](CO)CCO)ccc1C(CC)(CC)c1ccc(OCS(=O)(=O)c2ccccc2)c(C)c1`, the IC50 in the data set on PC-3 worked out at 12.1 µM; with BXPC-3, 15.9 µM; in the data set with MCF7, 28.5 µM.
Take `CCn1c(C(=O)N[C@@H](CO)CCO)ccc1C(CC)(CC)c1ccc(OCS(=O)(=O)c2ccccc2)c(C)c1`: the IC50 in the data set on PC-3 is 14.1 µM; with BXPC-3, over 50 µM; in the data set with MCF7, 27.4 µM.
For the molecule `CCn1c(C(=O)N[C@H](C)C(=O)O)ccc1C(CC)(CC)c1ccc(OCS(=O)(=O)c2ccccc2)c(C)c1`, the half-maximal inhibitory concentration (IC50) with PC-3 was 20.1 µM; with BXPC-3 it was 20.1 µM; with MCF7, over 50 µM.
